# From PubChem
# TRPC4 PAM: TRPC4 (mouse) allosteric potentiation. Q9QUQ5. HEK293 TRPC4beta/mu-opioid, DAMGO EC20, Fluo-4 Ca2+ flux; hits give high values. B-score at 10 µM. actives 0.42% (n = 310,000). AID 2227;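 active = B-score of calcium response area above 5 SD of library B-scores, with initial fluorescence ratio within 5 SD of library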;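 also: B-score of integrated fluorescence ratio over time as area under calcium response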
# TRPC6 inh: inhibitors of mouse TRPC6 channel; Q61143; HEK293-TRPC6, membrane potential dye, ACh-evoked depolarization; hits give low values; B-score at 10 µM; actives 1.1% (n = 310,000);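 active = B-score under library mean minus 3 SD, initial fluorescence not abnormally high, positive integrated signal ratio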;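 also: B-score derived from integrated fluorescence ratio over the kinetic read; more negative B-score means stronger inhibition of depolarization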
# Platelet DG rel: platelet dense granule release activity | human platelet-rich plasma, SFLLRN dense granule ATP release, luminescence | inhibition, %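 (compounds screened at 7.5 µM in platelet-rich plasma)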 | actives 0.22% (n = 300,000);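 active = mean replicate score, as percent of positive control, at or above 50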
# TRPC4 block: TRPC4 (mouse) channel inhibition | AID 2247 | B-score at 10 µM | actives 0.39% (n = 300,000) | HEK293 TRPC4beta/mu-opioid, DAMGO-evoked Fluo4 calcium flux; hits give low values;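 active = B-score over 3 SD under the library average, no early fluorescence shift, positive overall ratio signal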
#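 Material: HEK293 cells with stable TRPC4beta plus mu-opioid receptor expression; probe or stimulus: DAMGO in two steps, submaximal then maximal; technique: Fluo4 calcium fluorescence by kinetic imaging, 5 s 1 Hz baseline; measure: integrated fluorescence ratio relative to baseline, converted to per-well B score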
# TRPC6 act: activates the mouse TRPC6 cation channel; Q61143; HEK293-TRPC6 membrane potential dye fluorescence; hits give high values; B-score at 10 µM; actives 0.13% (n = 310,000); AID 2550;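 active = B-score of the integrated fluorescence ratio above library mean plus 3 SD, and starting fluorescence ratio within library mean plus 5 SD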;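 also: higher score means more depolarization so channel activation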
# TRPC4 act: activators of mouse TRPC4 channel; Q9QUQ5; HEK293 TRPC4beta/mu-opioid, Fluo4 calcium fluorescence; hits give high values; B-score at 10 µM; actives 0.49% (n = 310,000);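 active = B-score above 5 SD of library B-scores, and initial fluorescence ratio not above library mean plus 5 SD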;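 also: positive B-score marks a calcium rise read as TRPC4 activation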
#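 Assay system: HEK293 stable line with TRPC4beta plus mu-opioid receptor; schedule: 45 min room-temperature Fluo4 loading, 110 s read; technique: kinetic Fluo4 calcium fluorescence; evaluation: integrated baseline-normalised fluorescence ratio, converted to per-well B score; controls: buffer (low) and maximal DAMGO (high)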
# Starred values were filed as active, the others as inactive; i = inactive; . = not tested or not shown. Most compounds without a hit are left out; they make up all but 2.5% or so of the library.
SMILES,TRPC4 PAM,TRPC6 inh,Platelet DG rel,TRPC4 block,TRPC6 act,TRPC4 act
O=C(NCc1ccco1)c1sc(=S)n2c1[nH]c(=O)c1ccccc12,i,i,1,i,i,114*
CC(=O)Oc1ccc(-c2nc(-c3cccnc3)no2)cc1,i,i,79*,i,i,i
Cc1ccc(C(=O)NC(=S)NNC(=O)c2ccccc2)cc1,i,i,4,i,i,90*
Cc1c(Cl)cccc1NC(=S)N1CCCN(Cc2ccc(F)cc2)C1,i,i,5,i,i,44*
COc1cc(CNCc2ccccn2)ccc1OCC(=O)NC1CCCCC1,i,i,-5,i,i,i
O=C(NCc1ccccc1)c1ccc2c(=O)[nH]c3c(C(=O)NCC4CCCO4)sc(=S)n3c2c1 (configuration not stated),i,i,2,i,i,i
COc1ccc(CNCc2ccc3c(c2)OCO3)cc1Br,i,i,-6,i,i,43*
Cc1ccc(OCCCNC2CCCC2)cc1,i,i,-6,i,i,i
CCn1cnc2cc(NCc3ccc(C)cc3)ccc21,i,i,4,i,i,i
CCCCOC(=O)CCc1c(C)[nH]c(=O)c(C#N)c1C,i,i,61*,i,i,i
CCN1CCN(c2nc(C)c3c(n2)CC(C)CC3=O)CC1 (configuration not stated),15*,i,-1,i,i,i
CCOC(CCNC(=O)c1cc2c(=O)[nH]c3ccccc3c2s1)OCC,i,i,2,i,i,i
CC(NC(=O)[C@H](C)NC(=O)[C@@H]1CSC2c3ccccc3C(=O)N21)c1ccccc1 (some centres not stated),i,i,21,i,i,i
O=c1c2ccccc2oc2ccc(NCCCN3CCOCC3)cc12,i,i,-6,i,i,i
COc1cc(/C=N/NS(=O)(=O)c2ccc(C)c([N+](=O)[O-])c2)cc([N+](=O)[O-])c1O,i,i,5,i,i,i
CCCCCC(=O)NNC(=S)NC(=O)c1ccc([N+](=O)[O-])cc1,i,i,2,i,i,79*
CCOc1ccccc1NC(=O)CSc1nc2ccccc2c(=O)n1CC1CCCO1 (configuration not stated),i,i,3,-6*,i,i
CCOc1cccc2sc(N(CCCN(C)C)C(=O)c3ccc(S(=O)(=O)N4CCc5ccccc5C4)cc3)nc12,i,i,10,i,i,i
CCCN(CCC)CCNC(=S)Nc1ccc2nc3n(c(=O)c2c1)CCCCC3,i,i,-6,i,i,88*
N#Cc1ccc(-c2ccccc2)nc1SCCN1CCOCC1,20*,i,2,i,i,i
COc1ccc(NC(=O)Cn2c(=O)n(CC(=O)NCc3ccco3)c(=O)c3ccccc32)cc1,i,i,5,i,i,i
CCCCCNC(=O)c1ccc2c(=O)[nH]c3c(C(=O)NCC4CCCO4)sc(=S)n3c2c1 (configuration not stated),i,i,2,i,i,i
Clc1ccc(-c2csc3ncnc(NCCN4CCOCC4)c23)cc1,i,i,-6,-5*,i,i
CN1CCN(c2ccc(NC(=O)COc3ccccc3)cc2Cl)CC1,i,i,4,i,i,i
COc1ccccc1C(=O)Nc1ccccc1SC(=O)c1ccccc1OC,i,i,0,i,i,i
COc1cc(OC)cc(C(=O)NCC(=O)OCC(=O)N2CC(C)CC(C)C2)c1 (configuration not stated),i,i,3,i,i,i
CCCN(CC(=O)Nc1ccccc1Br)CC(=O)Nc1ccc(F)c(F)c1F,12*,i,12,i,i,i
Nc1ccc(Sc2ccc([N+](=O)[O-])cc2)cc1,i,i,3,-6*,i,i
